ChEMBL document CHEMBL1159367, “Antineoplastic agents. 485. Isolation and structure of cribrostatin 6, a dark blue cancer cell growth inhibitor from the marine sponge Cribrochalina sp” (2003)
In brackets after ≈: the same amount, converted by molar mass.

Legend:
Type in all cases: functional
KM-20L2 = assay: Growth inhibition of human KM20L2 cells
Bacillus subtilis = assay: Antimicrobial activity against Bacillus subtilis isolate by broth microdilution susceptibility assay
Enterococcus faecalis [1] = assay: Antimicrobial activity against vancomycin-resistant Enterococcus faecalis isolate by broth microdilution susceptibility assay
Outline: (§1)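 Broth microdilution susceptibility testing following established reference methods. MIC was taken as the lowest compound concentration giving complete inhibition of visible growth, with wells optically clear.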

Enterococcus faecalis [2] = assay: Antimicrobial activity against Enterococcus faecalis ATCC 29212 isolate by broth microdilution susceptibility assay; outline: as §1
Enterobacter cloacae = assay: Antimicrobial activity against Enterobacter cloacae ATCC 13047 by broth microdilution susceptibility assay
Staphylococcus aureus [3] = assay: Antimicrobial activity against Staphylococcus aureus ATCC 29213 by broth microdilution susceptibility assay; outline: as §1
Neisseria gonorrhoeae = assay: Antimicrobial activity against Neisseria gonorrhoeae ATCC 49226 by broth microdilution susceptibility assay
SF-268 = assay: Growth inhibition of human SF268 cells
P388 = assay: Growth inhibition of mouse P388 cells
Cryptococcus neoformans = assay: Antimicrobial activity against Cryptococcus neoformans ATCC 90112 by broth microdilution susceptibility assay
BXPC-3 = assay: Growth inhibition of human BxPC3 cells
Escherichia coli = assay: Antimicrobial activity against Escherichia coli ATCC 25922 by broth microdilution susceptibility assay
Streptococcus pneumoniae [4] = assay: Antimicrobial activity against Streptococcus pneumoniae isolate by broth microdilution susceptibility assay
Staphylococcus aureus [5] = assay: Antimicrobial activity against methicillin-resistant Staphylococcus aureus isolate by broth microdilution susceptibility assay; outline: as §1
Streptococcus = assay: Antimicrobial activity against Streptococcus isolate by broth microdilution susceptibility assay
Streptococcus pneumoniae [6] = assay: Antimicrobial activity against Streptococcus pneumoniae ATCC 6303 by broth microdilution susceptibility assay
MCF7 = assay: Growth inhibition of human MCF7 cells
DU-145 = assay: Growth inhibition of human DU145 cells
NCI-H460 = assay: Growth inhibition of human NCI-H460 cells
Candida albicans = assay: Antimicrobial activity against Candida albicans ATCC 90028 by broth microdilution susceptibility assay
Micrococcus luteus = assay: Antimicrobial activity against Micrococcus luteus Presque Isle 456 by broth microdilution susceptibility assay
Streptococcus pneumoniae [7] = assay: Antimicrobial activity against penicillin-resistant Streptococcus pneumoniae isolate by broth microdilution susceptibility assay; outline: as §1
[8] = system: Stenotrophomonas maltophilia; assay: Antimicrobial activity against Stenotrophomonas maltophilia ATCC 13637 by broth microdilution susceptibility assay

`CCOC1=C(C)C(=O)c2ccn3c(C)ncc3c2C1=O` [CRIBROSTATIN 6] was tested. Which GI50 (KM-20L2) did it give?
The GI50 was > 1 µg/mL.

What about the MIC (Bacillus subtilis) of the same molecule?
The MIC was 2 µg/mL (≈ 7.4 µM).

What about the MIC (Enterococcus faecalis [1]) of the same molecule?
The MIC was 32 µg/mL (≈ 118 µM).

And the MIC (Enterococcus faecalis [2])?
Its MIC is 32 µg/mL (≈ 118 µM).

And the MIC (Enterobacter cloacae)?
Its MIC is > 64 µg/mL.

And the MIC (Staphylococcus aureus [3])?
Its MIC is 16 µg/mL (≈ 59.2 µM).

What about the MIC (Neisseria gonorrhoeae) of the same molecule?
Its MIC is 0.0625 µg/mL (≈ 0.231 µM).

What about the GI50 (SF-268) of the same molecule?
Its GI50 is 0.24 µg/mL (≈ 0.888 µM).

And the GI50 (P388)?
Its GI50 is 0.29 µg/mL (≈ 1.07 µM).

And the EC50 (P388; read-out: ED50 (the source's name))?
The EC50 was 0.3 µg/mL (≈ 1.11 µM).

What about the MIC (Cryptococcus neoformans) of the same molecule?
The MIC was 2 µg/mL (≈ 7.4 µM).

And the GI50 (BXPC-3)?
Its GI50 is > 1 µg/mL.

What about the MIC (Escherichia coli) of the same molecule?
Its MIC is > 64 µg/mL.

What about the MIC (Streptococcus pneumoniae [4]) of the same molecule?
The MIC was 1 µg/mL (≈ 3.7 µM).

And the MIC (Staphylococcus aureus [5])?
Its MIC is 16 µg/mL (≈ 59.2 µM).

And the MIC (Streptococcus)?
The MIC was 16 µg/mL (≈ 59.2 µM).

And the MIC (Streptococcus pneumoniae [6])?
Its MIC is 0.5 µg/mL (≈ 1.85 µM).

What about the GI50 (MCF7) of the same molecule?
Its GI50 is 0.21 µg/mL (≈ 0.777 µM).

And the GI50 (DU-145)?
The GI50 was 0.38 µg/mL (≈ 1.41 µM).

And the GI50 (NCI-H460)?
The GI50 was > 1 µg/mL.

And the MIC (Candida albicans)?
The MIC was 64 µg/mL (≈ 237 µM).

And the MIC (Micrococcus luteus)?
Its MIC is 16 µg/mL (≈ 59.2 µM).

And the MIC (Streptococcus pneumoniae [7])?
The MIC was 2 µg/mL (≈ 7.4 µM).

What about the MIC [8] of the same molecule?
Its MIC is > 64 µg/mL.
